# Results as given in ChEMBL document CHEMBL1123566, “Synthesis and cardiac electrophysiological activity of 2- and 3-[(substituted phenyl)alkyl]quinuclidines. Structure-activity relationships” (1987).
# Where “and” joins values, the source holds several entries; their conditions need not be identical. Equal entries are not always repeated.
# Assays:
# Canis familiaris [1] = assay: Heart rate was determined by intraduodenal administration of two dosages of 30 mg/kg of compound in anesthetized dogs. Value was reported for experiment 1; format: functional, Canis lupus familiaris
# How it was run: (§1)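 Anesthetized dogs; compound given intraduodenally, generally as two doses, the second a cumulative (high) dose. LV functional refractory period and conduction time measured 15, 30 and 45 min after dosing; heart rate and blood pressure measured during nonpacing intervals. Values are % change from control, given per individual animal. Active if FRP or CT prolonged by ≥12%.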
# Canis familiaris [2] = assay: Heart rate was determined by intraduodenal administration of two dosages of 30 mg/kg of compound in anesthetized dogs. Value was reported for experiment 2; format: functional, Canis lupus familiaris; how it was run: as §1
# Canis familiaris [3] = assay: Conduction time was determined by intraduodenal administration of 30 mg/kg (high dose) of compound in anesthetized dogs. Value was reported for experiment 1; format: functional, Canis lupus familiaris; how it was run: as §1
# Canis familiaris [4] = assay: Conduction time was determined by intraduodenal administration of 30 mg/kg (high dose) of compound in anesthetized dogs. Value was reported for experiment 2; format: functional, Canis lupus familiaris; how it was run: as §1
# Canis familiaris [5] = assay: Conduction time was determined by intraduodenal administration of 10 mg/kg (low dose) of compound in anesthetized dogs. Value was reported for experiment 1; format: functional, Canis lupus familiaris; how it was run: as §1
# Canis familiaris [6] = assay: Conduction time was determined by intraduodenal administration of 10 mg/kg (low dose) of compound in anesthetized dogs. Value was reported for experiment 2; format: functional, Canis lupus familiaris; how it was run: as §1
# Canis familiaris [7] = assay: Heart rate was determined by intraduodenal administration of two dosages of 10 mg/kg of compound in anesthetized dogs. Value was reported for experiment 1; format: functional, Canis lupus familiaris; how it was run: as §1
# Canis familiaris [8] = assay: Heart rate was determined by intraduodenal administration of two dosages of 10 mg/kg of compound in anesthetized dogs. Value was reported for experiment 2; format: functional, Canis lupus familiaris; how it was run: as §1
# Canis familiaris [9] = assay: Left ventricular refractory period was determined by intraduodenal administration of 10 mg/kg (low dose) of compound in anesthetized dogs. Value was reported for experiment 1; format: functional, Canis lupus familiaris, Cardiac ventricle; conditions: 10 mg/kg
# How it was run: (§2)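 Anesthetized dogs received two intraduodenal doses, the second cumulative (low dose/high dose). Left ventricular FRP and CT were measured 15, 30 and 45 min after dosing. Heart rate and mean blood pressure were taken during nonpacing intervals. Values are percent change from control. The vehicle was 5% dextrose in water/tragacanth. Activity was defined as ≥12% prolongation of FRP or CT.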
# Canis familiaris [10] = assay: Left ventricular refractory period was determined by intravenous administration of two dosages (high/low) of 3 mg/kg of compound in anesthetized dogs. Value was reported for experiment 1; format: functional, Canis lupus familiaris, Cardiac ventricle
# Canis familiaris [11] = assay: Left ventricular refractory period was determined by intravenous administration of two dosages (high/low) of 3 mg/kg of compound in anesthetized dogs. Value was reported for experiment 2; format: functional, Canis lupus familiaris, Cardiac ventricle
# Canis familiaris [12] = assay: Left ventricular refractory period was determined by intraduodenal administration of 30 mg/kg (high dose) of compound in anesthetized dogs. Value was reported for experiment 1; format: functional, Canis lupus familiaris, Cardiac ventricle; how it was run: as §2
# Canis familiaris [13] = assay: Left ventricular refractory period was determined by intraduodenal administration of 30 mg/kg (high dose) of compound in anesthetized dogs. Value was reported for experiment 2; format: functional, Canis lupus familiaris, Cardiac ventricle; how it was run: as §2
# Canis familiaris [14] = assay: Mean arterial blood pressure was determined by intraduodenal administration of two dosages of 30 mg/kg of compound in anesthetized dogs. Value was reported for experiment 1; format: functional, Canis lupus familiaris; how it was run: as §2
# Canis familiaris [15] = assay: Mean arterial blood pressure was determined by intraduodenal administration of two dosages of 30 mg/kg of compound in anesthetized dogs. Value was reported for experiment 2; format: functional, Canis lupus familiaris; how it was run: as §2
# Canis familiaris [16] = assay: Mean arterial blood pressure was determined by intraduodenal administration of two dosages of 10 mg/kg of compound in anesthetized dogs. Value was reported for experiment 1; format: functional, Canis lupus familiaris; how it was run: as §2
# Canis familiaris [17] = assay: Mean arterial blood pressure was determined by intraduodenal administration of two dosages of 10 mg/kg of compound in anesthetized dogs. Value was reported for experiment 2; format: functional, Canis lupus familiaris; how it was run: as §2
# Canis familiaris [18] = species: Canis familiaris; assay: In vitro electrophysiological evaluation in canine cardiac ventricular muscle reported as maximum % change for conduction time(CT) at 0.1-10 uM concentration range; concentration at which it occurred is 0.1 uM.; format: functional, Canis lupus familiaris, Muscle tissue
# How it was run: (§3)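 Canine right ventricle and papillary muscle strips in oxygenated Tyrode's solution, fitted with stimulating and recording electrodes. The extra-stimulus conduction-interval method was adapted for in vitro use. FRP and CT were read from a conduction-interval curve before and after various compound concentrations, and expressed as percent change from control. Compounds were taken from 10 mM deionized-water stock into Tyrode's. Each strip was used once as its own control.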
# Canis familiaris [19] = species: Canis familiaris; assay: In vitro electrophysiological evaluation in canine cardiac ventricular muscle reported as % change for the functional refractory period (FRP) at 10 uM at concentration range of 0.1-10 uM; design: species or system Canis lupus familiaris, Muscle tissue; how it was run: as §3
# Canis familiaris [20] = species: Canis familiaris; assay: In vitro electrophysiological evaluation in canine cardiac ventricular muscle reported as maximum % change for functional refractory period (FRP) at 0.1-10 uM concentration range; concentration at which it occurred is 10 uM.; design: species or system Canis lupus familiaris, Muscle tissue; how it was run: as §3
# Canis familiaris [21] = species: Canis familiaris; assay: In vitro electrophysiological evaluation in canine cardiac Purkinje fibres reported as percent change Vmax at 10 uM at concentration range of 0.1-100 uM; Minimal (<10% decrease or increase in Vmax).; format: functional, organism-based; conditions: Canis lupus familiaris, Purkinje fiber
# How it was run: (§4)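 Canine cardiac Purkinje fibres, intracellular microelectrode recording, paced at a basic cycle length of 1 s. APD95 and Vmax read simultaneously. Compound: 10 mM stock in deionized water, diluted into Tyrode's solution, tested over the stated concentration range. Each fibre used once as its own control. Result is % change from control, given at 10 µM or as the maximum with its concentration. M = <10% decrease or an increase in Vmax.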
# Canis familiaris [22] = species: Canis familiaris; assay: In vitro electrophysiological evaluation in canine cardiac Purkinje fibres reported as percent change Vmax at 10 uM at concentration range of 0.1-10 uM; Minimal (<10% decrease or increase in Vmax).; format: functional; conditions: Canis lupus familiaris, Purkinje fiber; how it was run: as §4
# Canis familiaris [23] = species: Canis familiaris; assay: In vitro electrophysiological evaluation in canine cardiac Purkinje fibres reported as percent change Vmax at 10 uM at concentration range of 1-100 uM; format: functional; conditions: Canis lupus familiaris, Purkinje fiber; how it was run: as §4
# Canis familiaris [24] = species: Canis familiaris; assay: (§5) In vitro electrophysiological evaluation in canine cardiac occurred is 100 uM.; format: functional; conditions: Canis lupus familiaris; Heart
# Canis familiaris [25] = species: Canis familiaris; assay: as §5; format: functional; conditions: Canis lupus familiaris; Heart; remark: listed apart in the source
# Canis familiaris [26] = species: Canis familiaris; assay: In vitro electrophysiological evaluation in canine cardiac Purkinje fibres reported as percent change Vmax at 10 uM at concentration range of 0.1-100 uM; format: functional; conditions: Canis lupus familiaris, Purkinje fiber; how it was run: as §4
# Canis familiaris [27] = species: Canis familiaris; assay: In vitro electrophysiological evaluation in canine cardiac ventricular muscle reported as % change for conduction time(CT) at 0.1-10 uM concentration range; Minimal (<10% decrease or increase inCT).; format: functional, Canis lupus familiaris, Muscle tissue
# Canis familiaris [28] = species: Canis familiaris; assay: as §5; format: functional, organism-based; conditions: Canis lupus familiaris; Heart
# Canis familiaris [29] = species: Canis familiaris; assay: as §5; format: functional; conditions: Canis lupus familiaris; Heart; remark: listed apart in the source
# Canis familiaris [30] = species: Canis familiaris; assay: In vitro electrophysiological evaluation in canine cardiac Purkinje fibres reported as maximum percent change Vmax concentration range of 0.1-10 uM; Minimal (<10% decrease or increase in Vmax).; format: functional; conditions: Canis lupus familiaris; Purkinje fiber; how it was run: as §4
# Canis familiaris [31] = species: Canis familiaris; assay: (§6) In vitro electrophysiological activity in canine cardiac occurred is 10 uM.; format: functional, Canis lupus familiaris, Heart
# Canis familiaris [32] = species: Canis familiaris; assay: (§7) In vitro electrophysiological activity in canine cardiac occurred is 1 uM.; format: functional, Canis lupus familiaris, Heart
# Canis familiaris [33] = species: Canis familiaris; assay: as §6; format: functional, Canis lupus familiaris, Heart; remark: listed apart in the source
# Canis familiaris [34] = species: Canis familiaris; assay: as §7; format: functional, Canis lupus familiaris, Heart; remark: listed apart in the source
# Canis familiaris [35] = species: Canis familiaris; assay: In vitro electrophysiological evaluation in canine cardiac Purkinje fibres reported as % change for action potential duration at 10 uM at 1-100 uM concentration range; format: functional, Canis lupus familiaris, Purkinje fiber; how it was run: as §4
# Canis familiaris [36] = species: Canis familiaris; assay: In vitro electrophysiological evaluation in canine cardiac Purkinje fibres reported as % change for action potential duration at a concentration of 10 uM; format: functional, Canis lupus familiaris, Purkinje fiber; how it was run: as §4
# Canis familiaris [37] = species: Canis familiaris; assay: In vitro electrophysiological activity in canine cardiac occurred is 100 uM.; format: functional, Canis lupus familiaris, Heart
# Canis familiaris [38] = species: Canis familiaris; assay: as §7; format: functional, Canis lupus familiaris, Heart; remark: listed apart in the source
structure (smiles),measurement,setting,value
OC1C2CCN(CC2)C1CCCc1ccc(Cl)cc1 (stereo not drawn),HR,Canis familiaris [1],-14%
same,HR,Canis familiaris [2],-9%
same,CT,Canis familiaris [3],7%
same,CT,Canis familiaris [4],8%
same,CT,Canis familiaris [5],5%
same,CT,Canis familiaris [6],4%
same,HR,Canis familiaris [7],-6%
same,HR,Canis familiaris [8],-7%
same,LV FRP,Canis familiaris [9],4% and 7%
same,FRP,Canis familiaris [10],12%
same,FRP,Canis familiaris [11],8%
same,LV FRP,Canis familiaris [12],3%
same,LV FRP,Canis familiaris [13],9%
same,Mean blood pressure,Canis familiaris [14],14%
same,Mean blood pressure,Canis familiaris [15],-3%
same,Mean blood pressure,Canis familiaris [16],14%
same,Mean blood pressure,Canis familiaris [17],0%
same,CT,Canis familiaris [18],11%
same,FRP,Canis familiaris [19],21%
same,FRP,Canis familiaris [20],21%
same,Vmax,Canis familiaris [21],< 10%
same,Vmax,Canis familiaris [22],< 10%
same,Vmax,Canis familiaris [23],-13%
same,Vmax,Canis familiaris [24],100%
same,Vmax,Canis familiaris [25],100%
same,Vmax,Canis familiaris [26],-24% and -20%
same,CT,Canis familiaris [27],<10%
same,Vmax,Canis familiaris [28],-48%
same,Vmax,Canis familiaris [29],100%
same,Vmax,Canis familiaris [30],< 10%
same,APD95,Canis familiaris [31],14% and 40%
same,APD95,Canis familiaris [32],25% and 15%
same,APD95,Canis familiaris [33],13%
same,APD95,Canis familiaris [34],30%
same,APD95,Canis familiaris [35],13%
same,APD95,Canis familiaris [36],12%
same,APD95,Canis familiaris [37],-24% and -7%
same,APD95,Canis familiaris [38],41%
